Measurements reported in ChEMBL document CHEMBL1155387, “Substituted fused bicyclic pyrrolizinones as potent, orally bioavailable hNK1 antagonists” (Bioorg Med Chem Lett, 2010).
Values joined by “and” are separate entries in the source; they are usually repeats but may differ in a detail not shown here. Equal entries are not always repeated.

Key:
Gerbillinae [1] = experiment: Inhibition of GR-73632-induced foot tapping in gerbils at 3 mg/kg, iv after 24 hrs; format: functional; details: for inhibition in vivo at 3 mg/kg: Gerbillinae, iv, 24 h; for inhibition (INH): 3 mg/kg
Method in brief: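 Gerbils dosed iv at 3 mg/kg; foot tapping induced by NK1 agonist GR73632 evaluated 24 h post-dose; percent inhibition of the tapping response.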

[2] = Inhibition of sodium channel
Method in brief: (§1)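 Ion-channel binding assay; IC50 values calculated for sodium channel and for calcium channel (diltiazem site).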

Substance-P receptor [3] = target: T1, Substance-P receptor (Homo sapiens, UniProt P25103); experiment: Antagonist activity at human NK1 receptor expressed in CHO cells assessed as inhibition of substance P-induced inositol phosphate generation at 100 nM; format: functional, cell-based
T1 sequence (P25103 whole entry): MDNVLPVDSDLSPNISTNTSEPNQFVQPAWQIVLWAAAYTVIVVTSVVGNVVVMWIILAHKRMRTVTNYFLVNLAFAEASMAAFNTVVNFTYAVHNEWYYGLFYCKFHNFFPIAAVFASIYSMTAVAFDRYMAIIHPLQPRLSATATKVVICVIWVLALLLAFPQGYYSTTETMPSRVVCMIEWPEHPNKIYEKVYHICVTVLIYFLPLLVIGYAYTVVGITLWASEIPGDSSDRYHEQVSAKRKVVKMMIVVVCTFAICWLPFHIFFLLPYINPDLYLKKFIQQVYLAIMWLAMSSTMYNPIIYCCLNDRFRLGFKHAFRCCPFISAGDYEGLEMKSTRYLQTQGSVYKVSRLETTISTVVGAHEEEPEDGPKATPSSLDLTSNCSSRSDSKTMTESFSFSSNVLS

[4] = Displacement of diltiazem […] from calcium channel; method in brief: as §1
Substance-P receptor [5] = target: T1, Substance-P receptor; experiment: Displacement of [125I]substance P from human NK1 receptor expressed in CHO cells in the presence of 50 percent human serum; format: cell-based
Substance-P receptor [6] = target: T1, Substance-P receptor; experiment: Displacement of [125I]substance P from human NK1 receptor expressed in CHO cells; format: cell-based
Method in brief: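 Competition binding: [125I]-labelled substance P displaced from cloned human NK1 receptor expressed in CHO cells; IC50 reported as mean of n = 3.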

Gerbillinae [7] = experiment: Inhibition of GR-73632-induced foot tapping in gerbils at 1 mg/kg, iv after 1 hr; format: functional
Method in brief: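 Gerbils given 1 mg/kg iv; GR73632-induced foot tapping challenged 1 h after dosing; inhibition of tapping scored.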

| Structure (SMILES) | inhibition in vivo at 3 mg/kg (Gerbillinae [1]) | IC50 [2] | inhibition of substance P-induced inositol phosphate generation (Substance-P receptor [3]) | IC50 [4] | IC50 (Substance-P receptor [5]) | IC50 (Substance-P receptor [6]) | inhibition in vivo at 1 mg/kg (Gerbillinae [7]) | inhibition (INH) (Gerbillinae [1]) |
| --- | --- | --- | --- | --- | --- | --- | --- | --- |
| C[C@@H](O[C@H]1CN2C(=O)C(NCc3ccn[nH]3)C[C@H]2[C@@H]1c1ccc(F)cc1)c1cc(C(F)(F)F)cc(C(F)(F)F)c1 (stereo not given in full) | 92% | 1470 nM | 55% | 598 nM | 0.9 nM | 0.06 nM |  |  |
| C[C@@H](O[C@H]1CN2C(=O)C(NCc3nn[nH]c3CN(C)C)C[C@H]2[C@@H]1c1ccc(F)cc1)c1cc(C(F)(F)F)cc(C(F)(F)F)c1 (stereo not given in full) |  | 2410 nM | 40% | 301 nM | 1.4 nM | 0.13 nM | 88% |  |
| C[C@@H](O[C@H]1CN2C(=O)CC(NCc3ccn[nH]3)[C@H]2[C@@H]1c1ccc(F)cc1)c1cc(C(F)(F)F)cc(C(F)(F)F)c1 (stereo not given in full) | 94% | 2970 nM | 68% | 2390 nM | 1.83 nM | 0.13 nM |  |  |
| C[C@@H](O[C@H]1CN2C(=O)CC(n3cnnc3)[C@H]2[C@@H]1c1ccc(F)cc1)c1cc(C(F)(F)F)cc(C(F)(F)F)c1 (stereo not given in full) |  | 7820 nM | 52% | > 10000 nM | 0.83 nM | 0.07 nM | 0% |  |
| C[C@@H](O[C@H]1CN2C(=O)CC(C)(N)[C@H]2[C@@H]1c1ccc(F)cc1)c1cc(C(F)(F)F)cc(C(F)(F)F)c1 (stereo not given in full) | 100% | 1400 nM | 45% | 767 nM | 0.42 nM | 0.08 nM |  |  |
| C[C@@H](O[C@H]1CN2C(=O)C(n3cnnc3)C[C@H]2[C@@H]1c1ccc(F)cc1)c1cc(C(F)(F)F)cc(C(F)(F)F)c1 (single isomer, unassigned) [listing 1 of 2 here] |  | 5320 nM |  |  | 1.8 nM | 0.05 nM | 0% |  |
| C[C@@H](O[C@H]1CN2C(=O)C(C)(O)C[C@H]2[C@@H]1c1ccc(F)cc1)c1cc(C(F)(F)F)cc(C(F)(F)F)c1 (single isomer, unassigned) [listing 1 of 2 here] | 98% | 4820 nM |  | 1870 nM | 2.5 nM | 0.09 nM |  |  |
| C[C@@H](O[C@H]1CN2C(=O)C(O)C[C@H]2[C@@H]1c1ccc(F)cc1)c1cc(C(F)(F)F)cc(C(F)(F)F)c1 (single isomer, unassigned) [listing 1 of 2 here] | 95% | 5140 nM |  | 8060 nM | 5.6 nM | 0.14 nM |  |  |
| C[C@@H](O[C@H]1CN2C(=O)C(C)(O)C[C@H]2[C@@H]1c1ccc(F)cc1)c1cc(C(F)(F)F)cc(C(F)(F)F)c1 (single isomer, unassigned) [listing 2 of 2 here] |  |  | 70% |  |  |  |  |  |
| C[C@@H](O[C@H]1CN2C(=O)C(O)C[C@H]2[C@@H]1c1ccc(F)cc1)c1cc(C(F)(F)F)cc(C(F)(F)F)c1 (single isomer, unassigned) [listing 2 of 2 here] |  |  | 90% |  |  |  |  |  |
| C[C@@H](O[C@H]1CN2C(=O)C(n3cnnc3)C[C@H]2[C@@H]1c1ccc(F)cc1)c1cc(C(F)(F)F)cc(C(F)(F)F)c1 (single isomer, unassigned) [listing 2 of 2 here] |  |  | 74% |  |  |  |  |  |
| C[C@@H](O[C@H]1CN2C(=O)CC(O)[C@H]2[C@@H]1c1ccc(F)cc1)c1cc(C(F)(F)F)cc(C(F)(F)F)c1 (single isomer, unassigned; 18a) [listing 1 of 2 here] | 100% | 1990 nM |  | 2380 nM | 2.1 nM | 0.08 nM |  |  |
| C[C@@H](O[C@H]1CN2C(=O)CC(O)[C@H]2[C@@H]1c1ccc(F)cc1)c1cc(C(F)(F)F)cc(C(F)(F)F)c1 (single isomer, unassigned; 18a) [listing 2 of 2 here] |  |  | 65% |  |  |  |  |  |
| C[C@@H](O[C@H]1CN2C(=O)CC(O)[C@H]2[C@@H]1c1ccc(F)cc1)c1cc(C(F)(F)F)cc(C(F)(F)F)c1 (single isomer, unassigned; 18b) [listing 1 of 2 here] |  |  |  |  | 2.7 nM | 0.07 nM |  |  |
| C[C@@H](O[C@H]1CN2C(=O)CC(O)[C@H]2[C@@H]1c1ccc(F)cc1)c1cc(C(F)(F)F)cc(C(F)(F)F)c1 (single isomer, unassigned; 18b) [listing 2 of 2 here] |  |  | 79% |  |  |  |  |  |
| C[C@@H](O[C@H]1CN2C(=O)C(O)C[C@H]2[C@@H]1c1ccc(F)cc1)c1cc(C(F)(F)F)cc(C(F)(F)F)c1 (stereo in doubt; 2b) |  |  | 60% |  |  |  |  |  |

| Structure (SMILES) | inhibition in vivo at 3 mg/kg (Gerbillinae [1]) | IC50 [2] | inhibition of substance P-induced inositol phosphate generation (Substance-P receptor [3]) | IC50 [4] | IC50 (Substance-P receptor [5]) | IC50 (Substance-P receptor [6]) | inhibition in vivo at 1 mg/kg (Gerbillinae [7]) | inhibition (INH) (Gerbillinae [1]) |
| --- | --- | --- | --- | --- | --- | --- | --- | --- |
| C[C@@H](O[C@H]1CN2C(=O)C(N)C[C@H]2[C@@H]1c1ccc(F)cc1)c1cc(C(F)(F)F)cc(C(F)(F)F)c1 (stereo in doubt; 3a) [listing 1 of 2 here] | 99% | 2820 nM |  | 98 nM | 2.1 nM | 0.27 nM |  |  |
| C[C@@H](O[C@H]1CN2C(=O)C(N)C[C@H]2[C@@H]1c1ccc(F)cc1)c1cc(C(F)(F)F)cc(C(F)(F)F)c1 (stereo in doubt; 3a) [listing 2 of 2 here] |  |  | 92% |  |  |  |  |  |
| C[C@@H](O[C@H]1CN2C(=O)C(N)C[C@H]2[C@@H]1c1ccc(F)cc1)c1cc(C(F)(F)F)cc(C(F)(F)F)c1 (stereo in doubt; 3b) [listing 1 of 2 here] |  | 239 nM |  | 214 nM | 0.38 nM | 0.06 nM |  | 100% |
| C[C@@H](O[C@H]1CN2C(=O)C(N)C[C@H]2[C@@H]1c1ccc(F)cc1)c1cc(C(F)(F)F)cc(C(F)(F)F)c1 (stereo in doubt; 3b) [listing 2 of 2 here] |  |  | 59% |  |  |  |  |  |
| C[C@@H](O[C@H]1CN2C(=O)C(C)(O)C[C@H]2[C@@H]1c1ccc(F)cc1)c1cc(C(F)(F)F)cc(C(F)(F)F)c1 (stereo in doubt; 5b) [listing 1 of 2 here] |  | 3200 nM |  | 2180 nM | 0.8 nM | 0.04 nM |  | 100% |
| C[C@@H](O[C@H]1CN2C(=O)C(C)(O)C[C@H]2[C@@H]1c1ccc(F)cc1)c1cc(C(F)(F)F)cc(C(F)(F)F)c1 (stereo in doubt; 5b) [listing 2 of 2 here] |  |  | 45% |  |  |  |  |  |
| C[C@@H](O[C@H]1CN2C(=O)CC(N)[C@H]2[C@@H]1c1ccc(F)cc1)c1cc(C(F)(F)F)cc(C(F)(F)F)c1 (stereo in doubt; 15a) |  |  | 75% |  |  |  |  |  |
| C[C@@H](O[C@H]1CN2C(=O)CC(N)[C@H]2[C@@H]1c1ccc(F)cc1)c1cc(C(F)(F)F)cc(C(F)(F)F)c1 (stereo in doubt; 15b) [listing 1 of 2 here] |  | 4980 nM and 558 nM |  | 1560 nM and 1360 nM | 0.77 nM and 1.8 nM | 0.08 nM and 0.11 nM |  |  |
| C[C@@H](O[C@H]1CN2C(=O)CC(N)[C@H]2[C@@H]1c1ccc(F)cc1)c1cc(C(F)(F)F)cc(C(F)(F)F)c1 (stereo in doubt; 15b) [listing 2 of 2 here] |  |  | 87% and 63% |  |  |  |  |  |
| C[C@@H](O[C@H]1CN2C(=O)CC(C)(O)[C@H]2[C@@H]1c1ccc(F)cc1)c1cc(C(F)(F)F)cc(C(F)(F)F)c1 (stereo in doubt; 20a) [listing 1 of 2 here] | 96% | 2210 nM |  | 2210 nM | 1.1 nM | 0.07 nM |  |  |
| C[C@@H](O[C@H]1CN2C(=O)CC(C)(O)[C@H]2[C@@H]1c1ccc(F)cc1)c1cc(C(F)(F)F)cc(C(F)(F)F)c1 (stereo in doubt; 20a) [listing 2 of 2 here] |  |  | 28% |  |  |  |  |  |
| C[C@@H](O[C@H]1CN2C(=O)CC(C)(O)[C@H]2[C@@H]1c1ccc(F)cc1)c1cc(C(F)(F)F)cc(C(F)(F)F)c1 (stereo in doubt; 20b) [listing 1 of 2 here] |  |  |  |  | 2.6 nM | 0.06 nM |  |  |
| C[C@@H](O[C@H]1CN2C(=O)CC(C)(O)[C@H]2[C@@H]1c1ccc(F)cc1)c1cc(C(F)(F)F)cc(C(F)(F)F)c1 (stereo in doubt; 20b) [listing 2 of 2 here] |  |  | 57% |  |  |  |  |  |
| C[C@@H](O[C@H]1CN2C(=O)C(n3cnnc3)C[C@H]2[C@@H]1c1ccc(F)cc1)c1cc(C(F)(F)F)cc(C(F)(F)F)c1 (stereo in doubt; 21a) [listing 1 of 2 here] |  | > 10000 nM |  | > 10000 nM | 1.9 nM | 0.07 nM |  |  |
| C[C@@H](O[C@H]1CN2C(=O)C(n3cnnc3)C[C@H]2[C@@H]1c1ccc(F)cc1)c1cc(C(F)(F)F)cc(C(F)(F)F)c1 (stereo in doubt; 21a) [listing 2 of 2 here] |  |  | 81% |  |  |  |  |  |
